High-throughput results: PubChem BioAssay, several laboratories
HKDC1 inhibitor – HKDC1 (human) hexokinase inhibition | recombinant HKDC1, G6PDH/diaphorase resazurin coupled fluorescence | hit rate 0.16% among 340,000 | inhibition, % at 20 µM;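 active = inhibition above about 35% when tested at 20 µM, limit read from the data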;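 note: plate controls were DMSO wells with enzyme for no effect and DMSO wells lacking enzyme for full effect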
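System: Recombinant HKDC1 hexokinase | Amount: HKDC1 at 5 µg/mL | Reagent: Glucose with 1 mM ATP | Doses: Single 20 µM dose | Incubation: Reaction time 90 min, room temperature, protected from light | Signal: Coupled resazurin fluorescence, excitation 525 nm, emission 613 nm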
PfG6PD inh – PfG6PD (Plasmodium falciparum) enzyme inhibition; hit rate 0.78% among 350,000; PfGluPho enzyme, NADPH resazurin-diaphorase fluorescence; inhibition, % at 20 µM; AID 504690;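 active = inhibition reaching at least a set limit at 20 µM in the primary screen, cut at about 59% in these data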;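 note: 0% = DMSO wells with substrate and 100% = DMSO wells lacking glucose-6-phosphate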
APOBEC3A inh – human APOBEC3A DNA deaminase inhibition | P31941 | recombinant A3A, FAM/TAMRA ssDNA deamination fluorescence | inhibition, % at 20 µM | hit rate 0.41% among 330,000 | AID 493011;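 active = at least 40% inhibition at 20 µM here, with at most 30% in a related deaminase screen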;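 note: plate controls were A3A with DMSO for no effect and wells lacking A3A enzyme for full effect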
Target sequence (P31941 whole entry, looked up): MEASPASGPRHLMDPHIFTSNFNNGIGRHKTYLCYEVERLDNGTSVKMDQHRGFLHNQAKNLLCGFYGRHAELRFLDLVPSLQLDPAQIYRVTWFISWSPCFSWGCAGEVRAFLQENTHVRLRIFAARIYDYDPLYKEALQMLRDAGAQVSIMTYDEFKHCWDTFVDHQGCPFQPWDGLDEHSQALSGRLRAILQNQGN
SUMO HTRF inh – SUMOylation inhibition. P63279. HTRF SUMOylation assay, SAE1/SAE2 + UBC9, in vitro. inhibition, % at 35 µM. hit rate 0.36% among 290,000. AID 2006; in the data active = inhibition above about 50%, passing the limit was not always enough
Target sequence (P63279 whole entry, looked up): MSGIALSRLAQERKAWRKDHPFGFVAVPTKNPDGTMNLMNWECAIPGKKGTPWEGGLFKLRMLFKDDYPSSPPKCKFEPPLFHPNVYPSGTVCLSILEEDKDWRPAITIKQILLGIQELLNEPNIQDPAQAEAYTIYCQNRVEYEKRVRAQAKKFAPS
PfM18AAP inh-1 – PfM18AAP enzyme inhibition; AID 1822; inhibition, % at 7.35 µM; recombinant PfM18AAP, H-Glu-NHMec fluorogenic cleavage; hit rate 1.2% among 290,000;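 active = inhibition above the campaign mean inhibition over all tested compounds plus 3 SD, cut at about 28% in these data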;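 note: 0% = plate median of test compound wells and 100% = 2 mM ZnCl2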
APOBEC3G inh – inhibitors of human APOBEC3G DNA deaminase. inhibition, % at 20 µM. AID 493012. recombinant A3G, ssDNA deamination FAM/TAMRA fluorescence. hit rate 0.28% among 330,000;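 active = inhibition of at least 40% at 20 µM, with no more than 30% in the related APOBEC3A deaminase screen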;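 note: plate controls were DMSO wells with A3G for no effect and wells lacking A3G enzyme for full effect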
PfM18AAP inh-2 – confirmation of Plasmodium falciparum M18 aspartyl aminopeptidase inhibitors; shares compounds with PfM18AAP inh-1; recombinant PfM18AAP, H-Glu-NHMec fluorogenic cleavage; inhibition, % at 7.35 µM; hit rate 28% among 2,400; AID 2170;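 active = mean inhibition over replicate wells above the hit cutoff set for the earlier primary screen, cut at about 29% in these data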;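 note: 0% = median of test compound wells and 100% = 2 mM ZnCl2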
CTSL1 counter – Cathepsin L (human) inhibition, confirmation. shares compounds with PfM18AAP inh-1. purified cathepsin L1, Z-Leu-Arg-MCA fluorescence. inhibition, % at 5.96 µM. 2,400 tested, under 10 active;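 active = average inhibition across replicates above the hit cutoff set in the earlier primary screen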;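 note: 0% = median of test compound wells and 100% = Z-Phe-Ala-diazomethylketone 1 µM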
Target sequence (P07711 whole entry, looked up): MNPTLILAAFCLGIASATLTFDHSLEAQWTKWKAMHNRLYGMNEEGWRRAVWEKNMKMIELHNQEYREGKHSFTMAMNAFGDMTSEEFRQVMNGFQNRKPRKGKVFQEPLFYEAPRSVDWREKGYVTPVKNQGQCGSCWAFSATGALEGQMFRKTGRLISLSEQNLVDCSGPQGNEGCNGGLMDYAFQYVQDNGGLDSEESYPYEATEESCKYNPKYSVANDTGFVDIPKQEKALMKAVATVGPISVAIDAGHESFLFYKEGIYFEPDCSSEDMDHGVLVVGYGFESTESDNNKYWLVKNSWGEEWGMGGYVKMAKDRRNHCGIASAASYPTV
Numbers without * were called inactive; / = no result given. Compounds with a hit are over-represented: about 2.4% of the library has one in this group of screens.

SMILES | HKDC1 inhibitor | PfG6PD inh | APOBEC3A inh | SUMO HTRF inh | PfM18AAP inh-1 | APOBEC3G inh | PfM18AAP inh-2 | CTSL1 counter
CC(C)C(=O)c1ccc(O)c(O)c1 | -12 | -37 | -7 | 9 | 41* | -1 | 21 | 1
CC1CCCN(Cc2csc(N)n2)C1 (stereo not given) | -1 | -12 | 0 | -12 | 0 | -6 | / | /
CCOCCCNC(=O)C1CCC(=O)N1CCc1ccccc1 (stereo not given) | -3 | 3 | -3 | 10 | -1 | -6 | / | /
Cc1cccnc1Nc1nc(-c2ccc(O)cc2)cs1 | 1 | 2 | -2 | 2 | 34* | 6 | 30* | 3
NS(=O)(=O)c1ccc(NC(=S)NC2CCCCCC2)cc1 | 0 | 30 | -5 | 14 | 44* | -2 | 0 | 3
COc1ccc2c(c1)S/C(=C\C(=O)c1ccncc1)N2C | -3 | 57 | -12 | 12 | 39* | 7 | 27 | 6
CC(C)(C)NC(=O)c1cc(C(C)(C)C)c(O)c(C(C)(C)C)c1 | 1 | 8 | 4 | -5 | 6 | 0 | / | /
O=c1nc(/C=C/c2ccc(O)c(O)c2)oc2ccccc12 | 8 | -32 | / | -6 | 63* | / | 56* | 2
O=C(OCC(=O)c1c[nH]c2ccccc12)c1cc2ccccc2cc1O | -9 | 2 | 3 | 31 | 6 | 0 | / | /
CCn1c(=O)c([N+](=O)[O-])c(N2CCOCC2)c2ccccc21 | -10 | -1 | 3 | 28 | 0 | -8 | / | /
O=C(Nc1nc2ccccc2[nH]1)c1ccc([N+](=O)[O-])cc1 | 10 | 9 | 0 | 28 | -2 | -7 | / | /
CC(C)Sc1nc(N2CCCC2)c2c(c1C#N)CC(C)(C)OC2 | 5 | -1 | 6 | -14 | 4 | 0 | / | /
O=C(CCNC(=O)c1ccc(Cl)cc1)Nc1cc(C(F)(F)F)ccc1N1CCOCC1 | / | -11 | / | / | / | / | / | /
S=C(NCC1CCCO1)N1CCN(c2cccc(Cl)c2)CC1 (stereo not given) | -4 | -3 | -5 | 6 | -7 | -9 | / | /
COc1ccc(NC(=S)NNc2ccc(S(=O)(=O)Nc3ccccc3C(=O)O)cc2[N+](=O)[O-])cc1 | -2 | -7 | -9 | -1 | 64* | -4 | 42* | -2
Oc1ccccc1N=Cc1c(O)ccc2oc3c(c12)CCCC3 | 2 | 4 | -12 | 42 | 39* | 2 | 9 | 3
Fc1ccc(Nc2nc(-c3cccnc3)cs2)cc1 | -2 | 13 | 5 | 5 | 1 | -2 | / | /
CCOC(=O)c1c(N)sc(C(=O)Nc2ccccc2F)c1C | -9 | 12 | 1 | 8 | 37* | -5 | -34 | -1
CC(=O)Oc1ccc(N(C(C)=O)S(=O)(=O)c2ccccc2)c2ccccc12 | / | 1 | / | / | / | / | / | /
O=c1oc2c(-c3ccc([N+](=O)[O-])cc3)cc(O)cc2s1 | 11 | 32 | -3 | 29 | 33* | -5 | -11 | -2
CC1(C)Cc2c(c(N3CCOCC3)nc3sc4c(NN)ncnc4c23)CS1 | 9 | 12 | -2 | 0 | 33* | -2 | -7 | 3
CCOC(=O)CCP(=O)(O)C(O)c1ccccc1 (stereo not given) | -1 | -12 | 5 | -2 | -12 | 2 | / | /
Cc1cc(O)c(N)c(C)c1Cl | 2 | 41 | 1 | -8 | 50* | 7 | 68* | -1
Cc1cc(C)c2nc(NNC(=O)c3ccc(S(=O)(=O)N4CCCC(C)C4)cc3)sc2c1 (stereo not given) | -22 | -9 | -7 | -33 | 39* | -11 | -35 | 5
O=C(CCc1ccccc1)OCC(=O)c1ccc([N+](=O)[O-])cc1 | -9 | 41 | -2 | -5 | 46* | -5 | -25 | -5
SMILES | HKDC1 inhibitor | PfG6PD inh | APOBEC3A inh | SUMO HTRF inh | PfM18AAP inh-1 | APOBEC3G inh | PfM18AAP inh-2 | CTSL1 counter
COc1ccc(NC(=O)n2ncc3c(C)cccc32)cc1OC | 1 | 46 | 1 | -8 | 7 | -4 | / | /
O=C(O)CCCNc1cc(N2CCN(C(=O)c3ccco3)CC2)c2noc3c2c1C(=O)c1ccccc1-3 | 22 | 35 | 53 | -25 | 26 | 79 | / | /
Cc1cnccc1CN(C)Cc1nc(Cc2ccccc2Cl)no1 | -11 | 2 | 4 | 12 | 3 | -4 | / | /
CCOC(=O)CC(NC(=O)c1cc2cc(Cl)cc(Cl)c2oc1=O)c1cccc([N+](=O)[O-])c1 (stereo not given) | 17 | 2 | -6 | 7 | 3 | -9 | / | /
CC(=O)/C(=N/Nc1ccccc1)N1CCOCC1 | -6 | -4 | 0 | 6 | 4 | -2 | / | /
O=C(O)CCCC(=O)Nc1ccccc1SCCS(=O)(=O)c1ccc(Cl)cc1 | 1 | 6 | / | 4 | 35* | / | -21 | 1
Oc1ccc2ccccc2c1CNc1ccc2ccccc2c1 | 24 | 38 | / | / | / | / | / | /
CCOC(=O)CC1ON(C)C(=O)N1c1ccc([N+](=O)[O-])cc1 (stereo not given) | -3 | -1 | -8 | 17 | 8 | -6 | / | /
O=C(NNc1ccc(Cl)cc1)c1cccs1 | -2 | 22 | -1 | 20 | 44* | -1 | 25 | -1
CCN1CCc2c(sc(NC(=S)NC(=O)c3ccco3)c2C(N)=O)C1 | 2 | 50 | 0 | 20 | 33* | 1 | -14 | 0
CN(/N=C/c1ccncc1)c1cnn(-c2ccc(F)c(Cl)c2)c(=O)c1Cl | 6 | 11 | -3 | 12 | -2 | -11 | / | /
Cc1ccc(C)c(NC(=O)CSc2nc3nc(-c4cccs4)cc(C(F)(F)F)c3c(=O)[nH]2)c1 | 8 | -49 | 0 | 28 | 3 | -5 | / | /
O=C(Nc1ccc(Cl)cc1Cl)c1ccc2c(c1)OCCO2 | 0 | 15 | -4 | / | / | -6 | / | /
Cc1ccc(/C=C2\SC(=S)N(/N=C/c3cc([N+](=O)[O-])ccc3O)C2=O)o1 | -12 | 51 | 89 | / | 40* | 72 | -5 | 7
CCN(CC)c1cccc(OC2=NS(=O)(=O)c3ccccc32)c1 | 1 | 43 | -2 | 13 | 36* | 0 | 2 | 1
CC(=O)c1ccc(-c2ccc(/C=C(/Sc3n[nH]c(C)n3)C(=O)O)o2)cc1 | 18 | 28 | 1 | / | 13 | -4 | / | /
O=C(Nn1cnnc1)c1ccc(F)cc1 | 0 | -7 | -2 | 5 | 32* | -3 | 16 | 1
O=C(COc1ccccc1C(=O)O)Nc1cccc2ccccc12 | 0 | -15 | 0 | / | / | -3 | / | /
COCCNC(=O)c1c[nH]c2ccc(S(=O)(=O)Nc3ccc(F)cc3F)cc2c1=O | -2 | -21 | 2 | 3 | -17 | -16 | / | /
c1csc(-c2ccn[nH]2)c1 | -2 | 3 | -3 | 22 | -2 | -6 | / | /
